Assay results taken from ChEMBL document CHEMBL1649382, “Synthesis and in vitro anticancer evaluation of some novel hexahydroquinoline derivatives having a benzenesulfonamide moiety” (Eur J Med Chem, 2011).
Values after ≈ are worked out from the molar mass of the structure shown.

Tests used:
[1] = Cytotoxicity against mouse EAC assessed as non-viable cells at 100 ug/ml after 2 hrs by trypan blue exclusion test; type: functional, Ehrlich
How it was run: (§1)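 Mouse EAC cells came from ascitic fluid by needle aspiration, at 2.5×10^6 per mL in RPMI-1640. Each tube held 0.8 mL medium (glutamine, fetal calf serum, streptomycin, penicillin), 0.1 mL compound dissolved in DMSO (stock 10–100 µg per mL) and 0.1 mL of cells, at 37 °C for 2 h. Trypan blue staining gave the percentage of non-viable cells, as the mean of three experiments ± SD.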

[2] = Cytotoxicity against mouse EAC assessed as non-viable cells at 50 ug/ml after 2 hrs by trypan blue exclusion test; type: functional, Ehrlich; how it was run: as §1
[3] = Cytotoxicity against mouse EAC assessed as non-viable cells at 25 ug/ml after 2 hrs by trypan blue exclusion test; type: functional, Ehrlich; how it was run: as §1
[4] = Cytotoxicity against mouse EAC assessed as non-viable cells at 10 ug/ml after 2 hrs by trypan blue exclusion test; type: functional, Ehrlich; how it was run: as §1
[5] = Cytotoxicity against mouse EAC assessed as non-viable cells after 2 hrs by trypan blue exclusion test; type: functional, cell-based; details: Ehrlich
How it was run: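 EAC cells were aspirated from the ascitic fluid of preinoculated mice and suspended in RPMI-1640 at 2.5×10^6 per mL. Each tube held 0.8 mL supplemented medium, 0.1 mL of a DMSO solution (100, 50, 25 or 10 µg per mL DMSO) and 0.1 mL of cells, incubated 2 h at 37 °C. Non-viable cells were counted by trypan blue. The survival-versus-concentration curve gave IC50, the concentration causing 50% mortality.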

SMILES | Activity [1] | Activity [2] | Activity [3] | Activity [4] | IC50 [5]
NS(=O)(=O)c1ccc(N2C3=C(C(=O)CCC3)C(c3ccc(Cl)cc3Cl)c3c2nc(CCl)[nH]c3=O)cc1 (stereo not given) | 40% | 35% | 30% | 30% | > 100 µg/mL
N#CC1=C(N)N(c2ccc(S(N)(=O)=O)cc2)C2=C(C(=O)CCC2)C1c1ccc(Cl)cc1Cl (stereo not given) | 95% | 65% | 50% | 40% | 25 µg/mL (≈ 51.1 µM)
NC1=C(C(=O)O)C(c2ccc(Cl)cc2Cl)C2=C(CCCC2=O)N1c1ccc(S(N)(=O)=O)cc1 (stereo not given) | 60% | 10% | 0% | 0% | > 100 µg/mL
CC(Cl)Cc1nc2c(c(=O)[nH]1)C(c1ccc(Cl)cc1Cl)C1=C(CCCC1=O)N2c1ccc(S(N)(=O)=O)cc1 (stereo not given) | 60% | 40% | 40% | 30% | > 100 µg/mL
NS(=O)(=O)c1ccc(N2C3=C(C(=O)CCC3)C(c3ccc(Cl)cc3Cl)c3c2nc(C2CC2)[nH]c3=O)cc1 (stereo not given) | 60% | 52% | 44% | 27% | 56 µg/mL (≈ 100 µM)
N#CC1=C(NC(=O)c2ccccc2)N(c2ccc(S(N)(=O)=O)cc2)C2=C(C(=O)CCC2)C1c1ccc(Cl)cc1Cl (stereo not given) | 75% | 70% | 60% | 50% | 10 µg/mL (≈ 16.8 µM)
CC(Cl)CC(=O)NC1=C(C#N)C(c2ccc(Cl)cc2Cl)C2=C(CCCC2=O)N1c1ccc(S(N)(=O)=O)cc1 (stereo not given) | 60% | 55% | 50% | 20% | 25 µg/mL (≈ 42.1 µM)
CN(C)c1ccc(/C=N/C2=C(C#N)C(c3ccc(Cl)cc3Cl)C3=C(CCCC3=O)N2c2ccc(S(N)(=O)=O)cc2)cc1 (stereo not given) | 40% | 30% | 30% | 10% | > 100 µg/mL
N#CC1=C(NC(=O)/C=C/c2ccccc2)N(c2ccc(S(N)(=O)=O)cc2)C2=C(C(=O)CCC2)C1c1ccc(Cl)cc1Cl (stereo not given) | 45% | 40% | 30% | 30% | > 100 µg/mL
Cc1nc2c(c(=S)[nH]1)C(c1ccc(Cl)cc1Cl)C1=C(CCCC1=O)N2c1ccc(S(N)(=O)=O)cc1 (stereo not given) | 60% | 40% | 40% | 30% | > 100 µg/mL
N#CC1=C(NC(=O)C2CC2)N(c2ccc(S(N)(=O)=O)cc2)C2=C(C(=O)CCC2)C1c1ccc(Cl)cc1Cl (stereo not given) | 60% | 40% | 40% | 20% | 75 µg/mL (≈ 135 µM)
N#CC1=C(/N=C/c2ccc([N+](=O)[O-])cc2[N+](=O)[O-])N(c2ccc(S(N)(=O)=O)cc2)C2=C(C(=O)CCC2)C1c1ccc(Cl)cc1Cl (stereo not given) | 20% | 20% | 20% | 10% | > 100 µg/mL
NC(=O)C1=C(N)N(c2ccc(S(N)(=O)=O)cc2)C2=C(C(=O)CCC2)C1c1ccc(Cl)cc1Cl (stereo not given) | 45% | 40% | 30% | 30% | > 100 µg/mL
Cc1ccc(-c2nc3c(c(=O)[nH]2)C(c2ccc(Cl)cc2Cl)C2=C(CCCC2=O)N3c2ccc(S(N)(=O)=O)cc2)cc1 (stereo not given) | 60% | 55% | 55% | 30% | 28 µg/mL (≈ 46.1 µM)
Cc1ccc(C(=O)NC2=C(C#N)C(c3ccc(Cl)cc3Cl)C3=C(CCCC3=O)N2c2ccc(S(N)(=O)=O)cc2)cc1 (stereo not given) | 40% | 40% | 30% | 20% | > 100 µg/mL
CCO/C=N/C1=C(C#N)C(c2ccc(Cl)cc2Cl)C2=C(CCCC2=O)N1c1ccc(S(N)(=O)=O)cc1 (stereo not given) | 40% | 35% | 30% | 30% | > 100 µg/mL
CC(=O)CC(=O)NC1=C(C#N)C(c2ccc(Cl)cc2Cl)C2=C(CCCC2=O)N1c1ccc(S(N)(=O)=O)cc1 (stereo not given) | 80% | 60% | 44% | 40% | 64 µg/mL (≈ 112 µM)
N#CC1=C(NC(=O)c2ccc([N+](=O)[O-])cc2)N(c2ccc(S(N)(=O)=O)cc2)C2=C(C(=O)CCC2)C1c1ccc(Cl)cc1Cl (stereo not given) | 70% | 50% | 40% | 40% | 50 µg/mL (≈ 78.3 µM)
COc1cc(C(=O)NC2=C(C#N)C(c3ccc(Cl)cc3Cl)C3=C(CCCC3=O)N2c2ccc(S(N)(=O)=O)cc2)cc(OC)c1OC (stereo not given) | 95% | 95% | 20% | 0% | 60 µg/mL (≈ 87.8 µM)
COc1cccc2c1C(=O)c1c(O)c3c(c(O)c1C2=O)C[C@@](O)(C(=O)CO)C[C@@H]3O[C@H]1C[C@H](N)[C@H](O)[C@H](C)O1 [DOXORUBICIN] | 100% | 68% | 32% | 19% | 38 µg/mL (≈ 69.9 µM)
CN(C)c1ccc(/C=C/C=N/C2=C(C#N)C(c3ccc(Cl)cc3Cl)C3=C(CCCC3=O)N2c2ccc(S(N)(=O)=O)cc2)cc1 (stereo not given) | 20% | 20% | 20% | 10% | > 100 µg/mL
NS(=O)(=O)c1ccc(N2C3=C(C(=O)CCC3)C(c3ccc(Cl)cc3Cl)c3c2nc(-c2ccccc2)[nH]c3=O)cc1 (stereo not given) | 60% | 10% | 0% | 0% | > 100 µg/mL
NS(=O)(=O)c1ccc(N2C3=C(C(=O)CCC3)C(c3ccc(Cl)cc3Cl)c3c2nc(-c2ccc(Br)cc2)[nH]c3=O)cc1 (stereo not given) | 100% | 60% | 50% | 20% | 25 µg/mL (≈ 37.2 µM)
